Experimental findings from ChEMBL document CHEMBL3272340, “P-Aminobenzoic acid derivatives as inhibitors of the cell-free H2-pteroate synthesizing system of Escherichia coli” (J Med Chem, 1977) are described below.

Data set [1] relates to Escherichia coli B. The experiment in a line: Competitive inhibition of Escherichia coli B H2-pteroate synthetase assessed as decrease in H2-pteroate formation using [7-14C]-PABA as substrate treated with enzyme for 10 mins prior to substrate challenge for 40 mins by radioassay method. Summed up: (§1)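 Cell-free extract of E. coli B (400-600 ug protein) was preincubated 10 min at 37 °C with 0.5 umol ATP, 2 umol MgCl2, 0.5 mg ascorbate, 0.1 mmol Tris-HCl pH 8.0 and 20 nmol 2-amino-4-hydroxy-6-hydroxymethyl-7,8-dihydropteridine in 0.45 ml. [7-14C]-PABA was then added and incubation ran 40 min. The reaction was stopped with citric acid phosphate buffer pH 3.8, free PABA was ether-extracted, and aqueous radioactivity was counted.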

A short description of data set [2]: Competitive inhibition of Escherichia coli B H2-pteroate synthetase assessed as decrease in H2-pteroate formation using [7-14C]-PABA as substrate treated with enzyme for 10 mins prior to substrate challenge for 40 mins by Dixon plot analysis. Summed up:
as §1

Data set [3] in a line: Dissociation constant, pKa of the compound. It is filed as physicochemical.
Data set [4] concerns Escherichia coli. Kind of data set: Antibacterial activity against Escherichia coli 273 assessed as growth inhibition at 1 mM after 22 hrs. It is filed as functional, organism-based. Put shortly: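 PABA-requiring E. coli 273 was grown across a range of PABA concentrations with compound at 1 mM, and growth was read after 22 h of incubation.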

Molecules are shown by their SMILES. Calls of active or inactive are those of the source. The calls are words filed in the database; no cut-off is given here.

With `Nc1ccc(C(=O)Nc2ccccc2)cc1`, the Inhibition index in data set [1] amounted to 600. Same read-out and setting: the same measure for `CNC(=O)c1ccc(N)cc1`: 120; for `CCC(=O)c1ccc(N)cc1`: 180.

As for `Nc1ccc(C(=O)N[C@@H](CCC(=O)O)C(=O)O)cc1`, in data set [1], the Inhibition index amounted to 76. Besides, the Ki in data set [2] was found to be 170 µM. As to `Nc1ccc(C(=O)NCCCC(=O)O)cc1`, in data set [1], the Inhibition index is 700.

Consider `NC(=O)c1ccc(N)cc1`, for which the Inhibition index in data set [1] amounted to 53.

Take `CC(=O)c1ccc(N)cc1`: the pKa in data set [3] stood at 2.5. In addition, the Inhibition index in data set [1] came out at 210. On to `CCOC(=O)CC(=O)c1ccc(N)cc1`, for which the Inhibition index in data set [1] was 105. As for `CCOC(=O)c1ccc(N)cc1` [BENZOCAINE], the pKa in data set [3] is 2.5. In addition, the Inhibition index in data set [1] was determined as 600.

As to `CN(C)C(=O)c1ccc(N)cc1`, in data set [1], the Inhibition index was 400. On the same count and under the same terms, the same measure for `CCOC(=O)CC[C@H](NC(=O)c1ccc(N)cc1)C(=O)OCC`: 600. In data set [3], `COC(=O)c1ccc(N)cc1` came in with a pKa of 2.46. Besides, the Inhibition index in data set [1] turned out to be 450. In turn, `Nc1ccc(CC(=O)O)cc1` returned a pKa in data set [3] of 3.6.

For the compound `Nc1ccc(C(=O)N[C@H](CCC(=O)O)C(=O)O)cc1`, the Inhibition index in data set [1] was 250.

Take `Nc1ccc(C(=O)CC(C(=O)O)c2ccccc2)cc1` (stereo in doubt; 26): the Inhibition index in data set [1] was 40. Still for that read-out and setting: then `Nc1ccc(C(=O)CC(C(=O)O)c2ccccc2)cc1` (stereo in doubt; 25), with 480; and `CCOC(=O)CCC(=O)c1ccc(N)cc1`, with 460; and `Nc1ccc(C(=O)NCC(=O)O)cc1`, with 260.

In data set [3], `Nc1ccc(C(=O)c2ccccc2)cc1` returned a pKa of 2.24. Also, the Inhibition index in data set [1] stood at 800. Take `Nc1ccc(C(=O)CCC(=O)O)cc1`: in data set [1], the Inhibition index came out at 55. Further, the Ki in data set [2] amounted to 130 µM. In addition, the “growth inhibition (GI)” value in data set [4] is “inactive”. For the compound `Nc1ccc(C(=O)NCCc2ccccc2)cc1`, in data set [1], the Inhibition index came out at 800. `Nc1ccc(C(=O)CC(C(=O)O)c2ccccc2)cc1` (racemic) [listing 1 of 2 here]: the Ki in data set [2] is 150 µM. `Nc1ccc(C(=O)CC(C(=O)O)c2ccccc2)cc1` (racemic) [listing 2 of 2 here]: the Inhibition index in data set [1] worked out at 74. Further, the “growth inhibition (GI)” value in data set [4] was “inactive”. For `COC(=O)CNC(=O)c1ccc(N)cc1`, the Inhibition index in data set [1] turned out to be 550. Take `Cc1ccc(N)cc1`: the pKa in data set [3] turned out to be 5.1.

For orientation: Ki means the equilibrium dissociation constant of an inhibitor or competing ligand from its target. By pKa is commonly meant the pH at which an ionisable group is half protonated. A higher pKa goes with a group that holds its proton tightly.
